Results reported in ChEMBL document CHEMBL2176934 (J Med Chem, 2012).
Calls of active or inactive are those of the source. No cut-off for these calls is given here.

Columns and labels:
[1] = target: Voltage-gated inwardly rectifying potassium channel KCNH2 (Homo sapiens, UniProt Q12809); assay: Inhibition of human ERG
[2] = Inhibition of Cytochrome P450; format: ADME
[3] = target: T1, Lysophosphatidic acid receptor 3 (Homo sapiens) (UniProt Q9UBY5); assay: Antagonist activity at human recombinant LPA3 expressed in chem-1 cells assessed as inhibition of LPA-induced intracellular calcium mobilization at 30 uM incubated for 30 mins prior to LPA-challenge measured over 100 secs by FLIPR assay; format: functional, cell-based
T1 sequence (whole entry): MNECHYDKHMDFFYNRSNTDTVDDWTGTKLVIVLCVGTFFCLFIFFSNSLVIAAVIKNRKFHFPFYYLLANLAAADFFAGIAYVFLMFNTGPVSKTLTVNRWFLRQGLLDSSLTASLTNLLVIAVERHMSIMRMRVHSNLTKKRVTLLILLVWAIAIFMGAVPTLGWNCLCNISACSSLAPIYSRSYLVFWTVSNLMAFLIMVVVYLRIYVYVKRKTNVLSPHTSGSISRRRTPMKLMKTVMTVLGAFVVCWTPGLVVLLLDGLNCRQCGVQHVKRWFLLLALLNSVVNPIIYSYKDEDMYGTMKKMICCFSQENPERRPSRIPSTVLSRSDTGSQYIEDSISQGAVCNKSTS
Method in brief: (§1)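 Calcium-optimized Chem-1 cells stably expressing human LPA1 or LPA3 (parental line with ionomycin as counterscreen), seeded 10,000/well the day before. Calcium-4 dye in HBSS/20 mM HEPES/2.5 mM probenecid loaded 30 min at 37 °C; compound added, 30 min at room temperature in the dark; LPA (18:1) 1 μM final. Peak fluorescence read over 100 s; IC50 from 10-concentration 4-parameter logistic fit, mean of at least three runs.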

[4] = Inhibition of LPA-induced proliferation of HLF incubated for 1 hr prior to LPA-challenge measured after 48 hrs by BrdU incorporation assay; details: Homo sapiens
[5] = target: T2, Lysophosphatidic acid receptor 1 (Homo sapiens, UniProt Q92633); assay: Antagonist activity at human recombinant LPA1 expressed in chem-1 cells assessed as inhibition of LPA-induced intracellular calcium mobilization incubated for 30 mins prior to LPA-challenge measured over 100 secs by FLIPR assay; format: functional, cell-based; method in brief: as §1
[6] = target: T2, Lysophosphatidic acid receptor 1; assay: Antagonist activity at human recombinant LPA1 expressed in chem-1 cells assessed as inhibition of LPA-induced intracellular calcium mobilization at 30 uM incubated for 30 mins prior to LPA-challenge measured over 100 secs by FLIPR assay; format: functional, cell-based; method in brief: as §1
[7] = target: T2, Lysophosphatidic acid receptor 1; assay: Antagonist activity at LPA1 in human lung fibroblasts assessed as inhibition of LPA-induced contraction after 18 hrs by 3D collagen gel contraction assay; format: functional
Method in brief: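 NHLFs (healthy nonsmoking donors, passages 5–9) at 2.5 × 10⁵ cells/well, mixed 1:4 with collagen lattice; gels polymerized 2 h at 37 °C, then basal medium with 0.1% FBS, 0.1% fatty acid-free BSA and vehicle or antagonist added. Gels detached, LPA (18:1) 15 μM added; after 18 h, contraction quantified by gel disc weight.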

T2 sequence (Q92633 whole entry): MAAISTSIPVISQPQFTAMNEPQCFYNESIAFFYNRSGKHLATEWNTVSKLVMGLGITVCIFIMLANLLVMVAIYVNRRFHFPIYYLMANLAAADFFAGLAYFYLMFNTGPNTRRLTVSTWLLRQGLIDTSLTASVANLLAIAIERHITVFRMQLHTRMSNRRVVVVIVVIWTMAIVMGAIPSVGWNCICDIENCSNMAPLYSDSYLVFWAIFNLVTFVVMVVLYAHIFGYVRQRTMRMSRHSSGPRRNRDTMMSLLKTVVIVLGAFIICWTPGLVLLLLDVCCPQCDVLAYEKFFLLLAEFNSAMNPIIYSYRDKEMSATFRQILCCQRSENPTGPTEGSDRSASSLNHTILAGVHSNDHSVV
Voltage-gated inwardly rectifying potassium channel KCNH2, sequence (Q12809 whole entry): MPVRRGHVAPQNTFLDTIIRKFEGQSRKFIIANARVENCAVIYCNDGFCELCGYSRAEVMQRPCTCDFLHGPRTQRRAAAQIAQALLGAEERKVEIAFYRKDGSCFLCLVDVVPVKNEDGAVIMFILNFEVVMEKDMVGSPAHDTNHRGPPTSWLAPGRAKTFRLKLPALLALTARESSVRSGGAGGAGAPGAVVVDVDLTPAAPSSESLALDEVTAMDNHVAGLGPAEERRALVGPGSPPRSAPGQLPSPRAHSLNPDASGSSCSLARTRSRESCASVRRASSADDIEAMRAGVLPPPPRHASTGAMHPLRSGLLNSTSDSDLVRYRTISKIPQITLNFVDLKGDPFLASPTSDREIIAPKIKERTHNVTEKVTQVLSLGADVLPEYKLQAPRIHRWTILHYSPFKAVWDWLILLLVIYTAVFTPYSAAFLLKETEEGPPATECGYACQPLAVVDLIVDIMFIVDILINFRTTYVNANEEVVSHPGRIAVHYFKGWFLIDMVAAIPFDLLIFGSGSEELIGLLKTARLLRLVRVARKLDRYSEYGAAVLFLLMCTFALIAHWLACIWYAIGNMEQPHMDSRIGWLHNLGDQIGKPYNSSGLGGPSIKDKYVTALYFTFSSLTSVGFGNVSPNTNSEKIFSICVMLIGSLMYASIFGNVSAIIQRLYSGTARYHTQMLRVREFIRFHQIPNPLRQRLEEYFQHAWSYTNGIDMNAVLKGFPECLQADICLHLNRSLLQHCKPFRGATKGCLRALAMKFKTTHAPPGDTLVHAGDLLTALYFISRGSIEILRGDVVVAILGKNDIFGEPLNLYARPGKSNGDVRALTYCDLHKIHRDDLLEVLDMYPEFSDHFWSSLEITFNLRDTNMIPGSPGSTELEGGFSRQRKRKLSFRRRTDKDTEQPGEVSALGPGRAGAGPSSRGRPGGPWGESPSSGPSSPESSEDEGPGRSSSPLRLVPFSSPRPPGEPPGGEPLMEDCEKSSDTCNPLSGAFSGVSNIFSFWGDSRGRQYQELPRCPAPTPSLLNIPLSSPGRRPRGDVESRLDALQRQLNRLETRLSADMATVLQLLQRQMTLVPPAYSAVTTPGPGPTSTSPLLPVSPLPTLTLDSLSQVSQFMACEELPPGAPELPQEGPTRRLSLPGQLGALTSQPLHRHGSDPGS

Row | SMILES | inhibition (INH) [1] | inhibition (INH) [2] | inhibition [3] [%] | IC50 [4] [nM] | IC50 [5] [nM] | inhibition [6] [%] | inhibition [7]
1 | CC(C)[C@@H](C)OC(=O)Nc1c(-c2ccc(-c3ccc(C4(C(=O)O)CC4)cc3)cc2)cnn1C | Not Active | Not Active | 9 | 30 |  |  | 
2 | C[C@@H](OC(=O)Nc1c(-c2ccc(-c3ccc(C4(C(=O)O)CC4)cc3)cc2)cnn1C)c1cccc(C(F)(F)F)c1 | Not Active | Not Active |  | 37 | 41 |  | 
3 | C[C@@H](OC(=O)Nc1c(-c2ccc(-c3ccc(C4(C(=O)O)CC4)cc3)cc2)cnn1C)c1ccccc1F | Not Active | Not Active |  | 4.5 |  |  | 
4 | C[C@@H](OC(=O)Nc1c(-c2ccc(-c3ccc(CC(=O)O)cc3)cc2)nnn1C)c1ccccc1 | Not Active | Not Active |  | 60 |  |  | 
5 | C[C@@H](OC(=O)Nc1c(-c2ccc(-c3ccc(C4(C(=O)O)CC4)cc3)cc2)nnn1C)c1cccc(C(F)(F)F)c1 | Not Active | Not Active |  | 74 | 17 |  | 
6 | CC(C)[C@@H](C)OC(=O)Nc1c(-c2ccc(-c3ccc(C4(C(=O)O)CC4)cc3)cc2)nnn1C | Not Active | Not Active | 24 | 20 |  |  | 
7 | C[C@@H](OC(=O)Nc1c(-c2ccc(-c3ccc(C4(C(=O)O)CC4)cc3)cc2)nnn1C)c1ccccc1 | Not Active | Not Active |  | 3 |  |  | 
8 | C[C@@H](OC(=O)Nc1c(-c2ccccc2)cnn1C)c1ccccc1 | Not Active | Not Active |  |  |  | 65 | 
9 | Cc1nnn(-c2ccc(-c3ccc(C4(C(=O)O)CC4)cc3)cc2)c1NC(=O)O[C@H](C)C(C)C | Not Active | Not Active | 17 | 60 |  |  | 
10 | Cc1nnn(-c2ccc(-c3ccc(C4(C(=O)O)CC4)cc3)cc2)c1NC(=O)O[C@H](C)c1ccccc1F | Not Active | Not Active | 42 | 21 |  |  | 
11 | C[C@@H](OC(=O)Nc1nncn1-c1ccc(-c2ccc(C3(C(=O)O)CC3)cc2)cc1)c1ccccc1 | Not Active | Not Active | 17 |  |  | 11 | 
12 | COc1ccc(-c2cnn(C)c2NC(=O)O[C@H](C)c2ccccc2)cc1 | Not Active | Not Active |  |  |  |  | 
13 | C[C@@H](OC(=O)Nc1c(-c2ccc(-c3ccc(C4(C(=O)NS(C)(=O)=O)CC4)cc3)cc2)nnn1C)c1cccc(C(F)(F)F)c1 | Not Active | Not Active |  | 331 | 24 |  | inactive
14 | Cc1nnn(-c2ccc(-c3ccc(C4(C(=O)O)CC4)cc3)cc2)c1NC(=O)O[C@H](C)c1cccc(C(F)(F)F)c1 | Not Active | Not Active |  | 1200 |  |  | 
15 | CC[C@@H](C)OC(=O)Nc1c(C)nnn1-c1ccc(-c2ccc(C3(C(=O)O)CC3)cc2)cc1 | Not Active | Not Active | 0 | 178 |  |  | 
16 | Cc1nnn(-c2ccc(-c3ccc(C4(C(=O)NS(C)(=O)=O)CC4)cc3)cc2)c1NC(=O)O[C@H](C)c1ccccc1 | Not Active | Not Active | 7 | 60 | 32 |  | 
17 | Cn1ncc(-c2ccc(-c3ccc(C4(C(=O)O)CC4)cc3)cc2)c1NC(=O)OC1CCC1 | Not Active | Not Active | 13.7 | 192 |  |  | 
18 | CC(OC(=O)Nc1c(-c2ccc(-c3ccc(C4(C(=O)O)CC4)cc3)cc2)cnn1C)c1ccc(F)cc1 (racemic) | Not Active | Not Active |  | 5 |  |  | 
19 | CCc1nnn(-c2ccc(-c3ccc(C4(C(=O)O)CC4)cc3)cc2)c1NC(=O)O[C@H](C)c1ccccc1 | Not Active | Not Active | 63 | 16 | 42 |  | 

Row | SMILES | inhibition (INH) [1] | inhibition (INH) [2] | inhibition [3] [%] | IC50 [4] [nM] | IC50 [5] [nM] | inhibition [6] [%] | inhibition [7]
20 | C[C@H](OC(=O)Nc1c(-c2ccc(-c3ccc(C4(C(=O)O)CC4)cc3)cc2)nnn1C)c1cccc(C(F)(F)F)c1 | Not Active | Not Active |  |  |  |  | 
21 | C[C@@H](OC(=O)Nc1c(-c2ccc(-c3ccc(CC(=O)O)cc3)cc2)cnn1C)c1ccccc1 | Not Active | Not Active |  | 47 |  |  | 
22 | Cc1nnn(-c2ccc(-c3ccc(C4(c5nnn[nH]5)CC4)cc3)cc2)c1NC(=O)O[C@H](C)c1ccccc1 | Not Active | Not Active | 28 | 105 | 23 |  | 
23 | C[C@@H](OC(=O)Nc1c(-c2ccc(-c3ccc(C4(C(=O)O)CC4)cc3)cc2)cnn1C)c1ccccc1 | Not Active | Not Active |  | 2.6 | 21 |  | 
24 | Cc1nnn(-c2ccc(-c3ccc(CC(=O)O)cc3)cc2)c1NC(=O)O[C@H](C)c1ccccc1 | Not Active | Not Active | 3 |  |  | 41 | 
25 | C[C@@H](OC(=O)Nc1c(-c2ccc(-c3ccc(C4(C(=O)O)CC4)cc3)cc2F)nnn1C)c1ccccc1 | Not Active | Not Active |  | 2 |  |  | 
26 | Cn1ncc(-c2ccc(-c3ccc(C4(C(=O)O)CC4)cc3)cc2)c1NC(=O)OC1COC1 | Not Active | Not Active | 0 |  |  | 0 | 
27 | CCOC(=O)C1(c2ccc(-c3ccc(-c4cnn(C)c4NC(=O)O[C@H](C)c4ccccc4)cc3)cc2)CC1 | Not Active | Not Active |  |  |  | 65 | 
28 | Cc1nnn(-c2ccc(-c3ccc(C4(C(=O)O)CC4)cc3)cc2)c1NC(=O)O[C@H](C)c1ccccc1C(F)(F)F | Not Active | Not Active | 55 | 77 |  |  | 
29 | C[C@@H](OC(=O)Nc1c(-c2ccc(CC(=O)O)cc2)cnn1C)c1ccccc1 | Not Active | Not Active |  |  |  |  | 
30 | C[C@@H](OC(=O)Nc1c(-c2ccc(-c3ccccc3)cc2)cnn1C)c1ccccc1 | Not Active | Not Active |  |  |  |  | 
31 | C[C@@H](OC(=O)Nc1nnn(C)c1-c1ccc(-c2ccc(C3(C(=O)O)CC3)cc2)cc1)c1ccccc1 | Not Active | Not Active | 10 |  |  | 12 | 
32 | Cc1nnn(-c2ccc(-c3ccc(C4(C(=O)O)CC4)cc3)cc2)c1NC(=O)OC(C)C1CCC1 (racemic) | Not Active | Not Active | 26 | 189 |  |  | 
33 | C[C@@H](OC(=O)Nc1cnnn1-c1ccc(-c2ccc(C3(C(=O)O)CC3)cc2)cc1)c1ccccc1 | Not Active | Not Active | 23 | 40 |  |  | 
34 | Cc1nnn(-c2ccc(-c3ccc(C4(C(=O)O)CC4)cc3)cc2)c1NC(=O)OC(C)(C)C | Not Active | Not Active | 0 | 1620 |  |  | 
35 | C[C@@H](OC(=O)Nc1c(-c2ccc(-c3ccc(C4(C(=O)NS(C)(=O)=O)CC4)cc3)cc2)nnn1C)c1ccccc1 | Not Active | Not Active |  | 4 |  |  | 
36 | C[C@@H](OC(=O)Nc1c(-c2ccc(C3CCC(CC(=O)O)CC3)cc2)nnn1C)c1ccccc1 (mixture of isomers) | Not Active | Not Active |  | 7 |  |  | 
37 | C[C@H](OC(=O)Nc1c(-c2ccccc2F)cnn1C)c1ccccc1Cl | Not Active | Not Active |  |  |  |  | 
38 | CC[C@@H](C)OC(=O)Nc1c(-c2ccc(-c3ccc(C4(C(=O)O)CC4)cc3)cc2)cnn1C | Not Active | Not Active | 0 | 48 |  |  | 
